ChEMBL document CHEMBL1208768, “Synthesis, selective anti-Helicobacter pylori activity, and cytotoxicity of novel N-substituted-2-oxo-2H-1-benzopyran-3-carboxamides” (Bioorg Med Chem Lett, 2010)
≈ marks a conversion by molar mass, not a printed value. Calls of active or inactive are those of the source. The calls are words filed in the database; no cut-off is given here.

Legend:
[1] = system: Klebsiella aerogenes; test: Antibacterial activity against Enterobacter aerogenes after 18 to 22 hrs by broth microdilution method; type: functional
Summary of the method: (§1)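 Clinical respiratory-tract isolates from patients, subcultured for purity and identified conventionally. Broth microdilution per NCCLS in Mueller–Hinton II broth; each plate had growth controls (bacteria, no compound) and medium-only controls. Incubation 18–22 h at 35 °C. MIC taken as the lowest concentration giving complete growth inhibition by unaided eye.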

[2] = system: Enterobacter; test: Antibacterial activity against Enterobacter after 18 to 22 hrs by broth microdilution method; type: functional; summary of the method: as §1
[3] = system: AGS; test: Antiinflammatory activity in human AGS cells assessed as inhibition of IL-8 production at 5 ug/mL after 24 hrs; type: functional, cell-based
Summary of the method: (§2)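 AGS gastric adenocarcinoma cells were grown in F-12K with 10% FBS. They were seeded at 1 × 10⁵/mL for 24 h, preincubated 1 h with compound at 5 or 0.5 µg/mL, then exposed to H. pylori.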

[4] = system: AGS; test: Antiinflammatory activity in human AGS cells assessed as inhibition of IL-8 production at 0.5 ug/mL after 24 hrs; type: functional, cell-based; summary of the method: as §2
[5] = Cytotoxicity against human EAhy926 cells assessed as cell survival at 0.5 ug/mL after 24 hrs by trypan blue exclusion assay; type: cell-based, EA.hy 926; conditions: read-out: Survival
Summary of the method: (§3)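 EAhy cells in DMEM (high glucose) with 10% FBS, at 1 × 10⁵/mL in exponential growth and 60–70% confluent, were exposed 24 h at 37 °C to compounds from DMSO stocks (final DMSO ≤0.5%). Controls were cells alone or with DMSO, and 1 mM sodium nitroprusside as positive control. Cells were scraped, mixed 1:1 with 0.4% Trypan blue and counted on a hemocytometer by two operators. Result given as % viable cells.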

[6] = system: Helicobacter pylori; test: Antibacterial activity against metronidazole-resistant Helicobacter pylori isolate 20 after 72 hrs by agar dilution method; type: functional; conditions: isolate 20, 72 h
Summary of the method: (§4)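 H. pylori clinical isolates (ATCC 43504 control each session) stored at -80 °C and subcultured twice on Columbia agar with 10% horse serum and 0.25% yeast extract. Suspensions of 0.5 McFarland were spotted by Steer's replicator at about 5 × 10⁵ CFU/spot onto agar with twofold compound dilutions. Plates were incubated 72 h at 37 °C in 10% CO₂. MIC was the lowest concentration without visible growth.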

[7] = Cytotoxicity against human EAhy926 cells assessed as cell survival at 5 ug/mL after 24 hrs by trypan blue exclusion assay; type: cell-based, EA.hy 926; conditions: read-out: Survival; summary of the method: as §3
[8] = system: Staphylococcus hominis; test: Antibacterial activity against Staphylococcus hominis after 18 to 22 hrs by broth microdilution method; type: functional; summary of the method: as §1
[9] = system: Helicobacter pylori; test: Antibacterial activity against metronidazole-resistant Helicobacter pylori isolate 18 after 72 hrs by agar dilution method; type: functional; conditions: isolate 18, 72 h; summary of the method: as §4
[10] = system: Helicobacter pylori; test: Antibacterial activity against metronidazole-resistant Helicobacter pylori NCTC 11637 after 72 hrs by agar dilution method; type: functional; conditions: NCTC 11637, 72 h; summary of the method: as §4
[11] = system: Enterococcus faecalis; test: Antibacterial activity against Streptococcus faecalis after 18 to 22 hrs by broth microdilution method; type: functional; summary of the method: as §1
[12] = system: Pichia kudriavzevii; test: Antifungal activity against Candida krusei after 24 hrs by broth microdilution method; type: functional
Summary of the method: (§5)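 Candida isolates from respiratory-tract specimens, tested by NCCLS broth microdilution in Sabouraud dextrose broth. Serial compound dilutions inoculated to 10³/mL, with fungus-only and medium-only controls. Incubated 24 h at 37 °C. MIC was the lowest concentration with complete visible growth inhibition.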

[13] = Cytotoxicity against human EAhy926 cells assessed as cell survival at 5 ug/mL after 24 hrs by MTT assay; type: cell-based, EA.hy 926; conditions: read-out: Survival
[14] = system: Proteus vulgaris; test: Antibacterial activity against Proteus vulgaris after 18 to 22 hrs by broth microdilution method; type: functional; summary of the method: as §1
[15] = system: Helicobacter pylori; test: Antibacterial activity against metronidazole-resistant Helicobacter pylori isolate 1 after 72 hrs by agar dilution method; type: functional; conditions: isolate 1, 72 h; summary of the method: as §4
[16] = system: AGS (Homo sapiens); test: Cytotoxicity against human AGS cells assessed as cell survival at 50 ug/mL after 24 hrs by MTT assay
[17] = system: Klebsiella pneumoniae; test: Antibacterial activity against Klebsiella pneumoniae after 18 to 22 hrs by broth microdilution method; type: functional; summary of the method: as §1
[18] = Cytotoxicity against human EAhy926 cells assessed as cell survival at 50 ug/mL after 24 hrs by trypan blue exclusion assay; type: cell-based, EA.hy 926; conditions: read-out: Survival; summary of the method: as §3
[19] = system: Staphylococcus epidermidis; test: Antibacterial activity against Staphylococcus epidermidis after 18 to 22 hrs by broth microdilution method; type: functional; summary of the method: as §1
[20] = system: Escherichia coli; test: Antibacterial activity against Escherichia coli after 18 to 22 hrs by broth microdilution method; type: functional; summary of the method: as §1
[21] = system: Citrobacter freundii; test: Antibacterial activity against Citrobacter freundii after 18 to 22 hrs by broth microdilution method; type: functional; summary of the method: as §1
[22] = system: [Candida] sake; test: Antifungal activity against Candida sake after 24 hrs by broth microdilution method; type: functional; conditions: Fermentozyma sake; summary of the method: as §5
[23] = system: Staphylococcus aureus; test: Antibacterial activity against Staphylococcus aureus after 18 to 22 hrs by broth microdilution method; type: functional; summary of the method: as §1
[24] = Cytotoxicity against human EAhy926 cells assessed as cell survival at 0.5 ug/mL after 24 hrs by MTT assay; type: cell-based, EA.hy 926; conditions: read-out: Survival
[25] = system: Klebsiella oxytoca; test: Antibacterial activity against Klebsiella oxytoca after 18 to 22 hrs by broth microdilution method; type: functional; summary of the method: as §1
[26] = Cytotoxicity against human EAhy926 cells assessed as cell survival at 0.05 ug/mL after 24 hrs by trypan blue exclusion assay; type: cell-based, EA.hy 926; conditions: read-out: Survival; summary of the method: as §3
[27] = system: Helicobacter pylori; test: Antibacterial activity against Helicobacter pylori ATCC 43504 clinical isolates after 72 hrs by agar dilution method; type: functional; conditions: ATCC 43504, 72 h
Summary of the method: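 Agar dilution per NCCLS. Twenty clinical strains from duodenal ulcer or gastritis patients, with ATCC 43504 as control in each session, were subcultured twice on Columbia agar plus 10% horse serum and 0.25% yeast extract (72 h, 37 °C, 10% CO₂). Inoculum of 0.5 McFarland in Wilkins Chalgren broth, about 5 × 10⁵ CFU/spot by Steer's replicator. Plates held twofold compound dilutions down to 0.0039 µg/mL and were incubated 72 h at 37 °C, 10% CO₂. MIC was the lowest concentration inhibiting visible growth.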

[28] = system: Helicobacter pylori; test: Antibacterial activity against metronidazole-resistant Helicobacter pylori isolate 8 after 72 hrs by agar dilution method; type: functional; conditions: isolate 8, 72 h; summary of the method: as §4
[29] = system: Candida albicans; test: Antifungal activity against Candida albicans after 24 hrs by broth microdilution method; type: functional; summary of the method: as §5
[30] = system: Staphylococcus haemolyticus; test: Antibacterial activity against Staphylococcus haemolyticus after 18 to 22 hrs by broth microdilution method; type: functional; summary of the method: as §1

Compound | MIC [1] | MIC [2] | inhibition [3] | inhibition [4] | viability at 24 h, 0.5 ug/mL [5] | MIC [6] | viability at 24 h, 5 ug/mL [7] | MIC [8] | MIC [9] | MIC [10] | MIC [11] | MIC [12] | viability at 24 h, 5 ug/mL [13] | MIC [14] | MIC [15] | viability at 24 h, 50 ug/mL [16] | MIC [17] | viability at 24 h, 50 ug/mL [18] | MIC [19] | MIC [20] | further results
CCOC(=O)c1ccc(NC(=O)c2cc3ccc(O)cc3oc2=O)cc1 | > 128 µg/mL | > 128 µg/mL | inactive | inactive | 95% | 2 µg/mL (≈ 5.66 µM) | 92% | > 128 µg/mL | 8 µg/mL (≈ 22.6 µM) | 8 µg/mL (≈ 22.6 µM) | > 128 µg/mL | > 128 µg/mL | 82% | > 128 µg/mL | 8 µg/mL (≈ 22.6 µM) | 78% | > 128 µg/mL | 64% | > 128 µg/mL | > 128 µg/mL | MIC [21]: > 128 µg/mL; MIC [22]: > 128 µg/mL; MIC [23]: > 128 µg/mL; viability at 24 h, 0.5 ug/mL [24]: 99%; MIC [25]: > 128 µg/mL; viability at 24 h, 0.05 ug/mL [26]: 96%; MIC50 [27]: 8 µg/mL (≈ 22.6 µM); MIC90 [27]: 8 µg/mL (≈ 22.6 µM); MIC [28]: 4 µg/mL (≈ 11.3 µM); MIC [29]: > 128 µg/mL; MIC [30]: > 128 µg/mL
CCOC(=O)c1ccc(NC(=O)c2cc3cc(C)ccc3oc2=O)cc1 | > 128 µg/mL | > 128 µg/mL | inactive | inactive | 77% | 2 µg/mL (≈ 5.69 µM) | 59% | > 128 µg/mL | 2 µg/mL (≈ 5.69 µM) | 4 µg/mL (≈ 11.4 µM) | > 128 µg/mL | > 128 µg/mL | 81% | > 128 µg/mL | 8 µg/mL (≈ 22.8 µM) | 63% | > 128 µg/mL | 14% | > 128 µg/mL | > 128 µg/mL | MIC [21]: > 128 µg/mL; MIC [22]: > 128 µg/mL; MIC [23]: > 128 µg/mL; viability at 24 h, 0.5 ug/mL [24]: 99%; MIC [25]: > 128 µg/mL; viability at 24 h, 0.05 ug/mL [26]: 80%; MIC50 [27]: 4 µg/mL (≈ 11.4 µM); MIC90 [27]: 8 µg/mL (≈ 22.8 µM); MIC [28]: 8 µg/mL (≈ 22.8 µM); MIC [29]: > 128 µg/mL; MIC [30]: > 128 µg/mL
CCOC(=O)c1ccc(NC(=O)c2cc3cc(OC)ccc3oc2=O)cc1 | > 128 µg/mL | > 128 µg/mL | inactive | inactive | 67% | 4 µg/mL (≈ 10.9 µM) | 42% | > 128 µg/mL | 4 µg/mL (≈ 10.9 µM) | 4 µg/mL (≈ 10.9 µM) | > 128 µg/mL | > 128 µg/mL | 58% | > 128 µg/mL | 8 µg/mL (≈ 21.8 µM) | 41% | > 128 µg/mL | 36% | > 128 µg/mL | > 128 µg/mL | MIC [21]: > 128 µg/mL; MIC [22]: > 128 µg/mL; MIC [23]: > 128 µg/mL; viability at 24 h, 0.5 ug/mL [24]: 98%; MIC [25]: > 128 µg/mL; viability at 24 h, 0.05 ug/mL [26]: 72%; MIC50 [27]: 4 µg/mL (≈ 10.9 µM); MIC90 [27]: 8 µg/mL (≈ 21.8 µM); MIC [28]: 4 µg/mL (≈ 10.9 µM); MIC [29]: > 128 µg/mL; MIC [30]: > 128 µg/mL
O=C(O)c1ccc(NC(=O)c2cc3ccc(O)cc3oc2=O)cc1 | > 128 µg/mL | > 128 µg/mL | inactive | inactive | 93% | 8 µg/mL (≈ 24.6 µM) | 92% | > 128 µg/mL | 8 µg/mL (≈ 24.6 µM) | 8 µg/mL (≈ 24.6 µM) | > 128 µg/mL | > 128 µg/mL | 99% | > 128 µg/mL | 8 µg/mL (≈ 24.6 µM) | 77% | > 128 µg/mL | 82% | > 128 µg/mL | > 128 µg/mL | MIC [21]: > 128 µg/mL; MIC [22]: > 128 µg/mL; MIC [23]: > 128 µg/mL; viability at 24 h, 0.5 ug/mL [24]: 99%; MIC [25]: > 128 µg/mL; viability at 24 h, 0.05 ug/mL [26]: 98%; MIC50 [27]: 8 µg/mL (≈ 24.6 µM); MIC90 [27]: 16 µg/mL (≈ 49.2 µM); MIC [28]: 4 µg/mL (≈ 12.3 µM); MIC [29]: > 128 µg/mL; MIC [30]: > 128 µg/mL
